Data from ChEMBL document CHEMBL1144100, “Homo- and nor-plakotenin, new carboxylic acids from the Palauan sponge Plakortis lita” (1999).
The source made the active and inactive calls. The rule behind the calls is not given here.

Assays:
[1] = Antiproliferative activity against rheumatoid synovial fibroblasts assessed as inhibition of PDGF-BB-induced DNA synthesis at 1 ug/mL treated 15 mins before PDGF-BB challenge by [3H]thymidine incorporation assay; assay type: functional
Procedure, shortened: (§1)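 Rheumatoid synovial fibroblasts plated at 1.2 × 10^4 cells/well in EMEM with 10% heat-inactivated FBS and penstrep, allowed to adhere 6 h at 37 °C, 5% CO2. Then serum-arrested 24 h in 0.2% FBS. Compounds added in DMSO (0.5% final) for 15 min at room temperature, then 1 nM PDGF-BB in 10% FBS medium for 24 h. Pulsed with 0.5 µCi/well [3H]-thymidine for 24 h, trypsin/EDTA-detached, harvested, scintillation counted versus controls.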

[2] = Antiproliferative activity against rheumatoid synovial fibroblasts assessed as inhibition of PDGF-BB-induced DNA synthesis at 0.1 ug/mL treated 15 mins before PDGF-BB challenge by [3H]thymidine incorporation assay; assay type: functional; procedure, shortened: as §1

Structure (SMILES)	inhibition (INH) [1] [%]	Activity [2]	inhibition at 1 µg/mL [1] [%]
CC[C@@]1(/C=C(\C)C(=O)O)[C@H]2[C@H](C(C)=C[C@H]1c1ccccc1)[C@H](C)C[C@H]2C [PLAKOTENIN]	76.8		
CC[C@@]1(/C=C(\C)C(=O)O)[C@H]2[C@H](C(C)=C[C@H]1c1ccccc1)[C@H](C)C[C@H]2C		inactive	
CC[C@@]1(/C=C(\C)C(=O)[O-])[C@H]2[C@H](C(C)=C[C@H]1c1ccccc1)[C@H](C)C[C@H]2C.[Na+] [PLAKOTENIN SODIUM SALT]	35.7		
CCC1=C[C@@H](c2ccccc2)[C@@](/C=C(\C)C(=O)O)(CC)[C@H]2[C@H]1[C@H](C)C[C@H]2C [listing 1 of 2 here]	73.5		
CCC1=C[C@@H](c2ccccc2)[C@@](/C=C(\C)C(=O)[O-])(CC)[C@H]2[C@H]1[C@H](C)C[C@H]2C.[Na+]	27.8		
CC1=C[C@@H](c2ccccc2)[C@](C)(/C=C(\C)C(=O)O)[C@H]2[C@H]1[C@H](C)C[C@H]2C		inactive	0
CCC1=C[C@@H](c2ccccc2)[C@@](/C=C(\C)C(=O)O)(CC)[C@H]2[C@H]1[C@H](C)C[C@H]2C [listing 2 of 2 here]		inactive	
